Experimental data from ChEMBL document CHEMBL3091284, “Hygrocins C-G, cytotoxic naphthoquinone ansamycins from gdmAI-disrupted Streptomyces sp. LZ35” (J Nat Prod, 2013).
Active and inactive are the calls of the source. The rule behind the calls is not given here.

Experiments:
Format in all cases: functional, cell-based
[1] = Cytotoxicity against human MDA-MB-431 cells by MTT assay
Outline: (§1)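 MTT viability/proliferation assay on human cancer lines (breast MDA-MB-431, prostate PC3, alveolar basal epithelial A549, colorectal SW620, hepatocellular HepG2). Compounds tested up to a maximum of 10 μM, with activity judged relative to control and IC50 derived. Cisplatin at 5 μg/mL served as positive control.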

PC-3 [2] = experiment: Cytotoxicity against human PC3 cells by MTT assay; outline: as §1
PC-3 [3] = experiment: Cytotoxicity against human PC3 cells assessed as growth inhibition up to 10 uM by MTT assay; outline: as §1
HepG2 = experiment: Cytotoxicity against human HepG2 cells assessed as growth inhibition up to 10 uM by MTT assay; outline: as §1
Homo sapiens = species: Homo sapiens; experiment: Cytotoxicity against human MDA-MB-431 cells assessed as growth inhibition up to 10 uM by MTT assay; outline: as §1
SW-620 = experiment: Cytotoxicity against human SW620 cells assessed as growth inhibition up to 10 uM by MTT assay; outline: as §1
A549 = experiment: Cytotoxicity against human A549 cells assessed as growth inhibition up to 10 uM by MTT assay; outline: as §1

Row | Structure (SMILES) | IC50 [1] | IC50 (PC-3 [2]) | growth inhibition (GI) (PC-3 [3]) | growth inhibition (GI) (HepG2) | growth inhibition (GI) (Homo sapiens) | growth inhibition (GI) (SW-620) | growth inhibition (GI) (A549)
1 | CC[C@@H]1/C=C/[C@H](O)[C@H](C)OC(=O)/C(C)=C\[C@H]2C(=O)NC3=CC(=O)c4c(cc(C)c(O)c4C(=O)CC1)[C@@]32O | 0.5 µM | 1.9 µM | – | – | – | – | –
2 | CC[C@@H]1/C=C/[C@H](C(C)O)OC(=O)/C(C)=C\[C@H]2C(=O)NC3=CC(=O)c4c(cc(C)c(O)c4C(=O)CC1)[C@@]32O (stereo partly specified) | 3.3 µM | 4.5 µM | – | – | – | – | –
3 | CCC1/C=C/[C@H](O)[C@H](C)OC(=O)[C@@]2(C)C=CC(=O)NC3=C2C(=O)c2c(cc(C)c(O)c2C(=O)CC1)C3=O (stereo partly specified) | – | – | inactive | inactive | inactive | inactive | inactive
4 | CC[C@@H]1/C=C/[C@H](O)[C@H](C)OC(=O)/C(C)=C/[C@@H]2C(=O)NC3=CC(=O)c4c(cc(C)c(O)c4C(=O)CC1)[C@@]32O | – | – | inactive | inactive | inactive | inactive | inactive
5 | CCC1/C=C/[C@H](C(C)O)OC(=O)[C@@]2(C)C=CC(=O)NC3=C2C(=O)c2c(cc(C)c(O)c2C(=O)CC1)C3=O (stereo partly specified) | – | – | inactive | inactive | inactive | inactive | inactive
6 | CC[C@@H]1/C=C/[C@H](O)[C@H](C)OC(=O)/C(C)=C\[C@@H]2C(=O)NC3=CC(=O)c4c(cc(C)c(O)c4C(=O)CC1)[C@@]32O | 3 µM | 5 µM | – | – | – | – | –
